Experiments:
[1] = Human bioavailability study: 24 h urinary excretion; format: in vivo; details: humans; for 24 h urinary excretion, Snack: after 75 g baked snack; for 24 h urinary excretion, Snack / 24 h urinary excretion, Vegetable meal: per mg intake of corresponding compound; for 24 h urinary excretion, Vegetable meal: after 461 g vegetable meal
Procedure, shortened: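 Adult volunteers fasted overnight (≥10 h), then gave a fasted blood sample and spot urine. Each study meal was eaten within a targeted 15 min under nurse supervision. Urine was collected over 24 h postprandially, extracted liquid-liquid and analysed by LCMS for aglycones plus glucuronide, glucoside and sulfate conjugates. Results were expressed per mg intake, and the two meals were compared by paired t-test.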

Caco-2/TC7 cells = assay: Uptake of quercetin and apigenin by Caco-2/TC7 cells from digestates; format: in vitro ADME; details: all digestates and DMEM-only control; p < 0.05
Procedure, shortened: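 Clear supernatants from simplified simulated stomach/small-intestine digestion (with amylase) were diluted 1:1 in DMEM and applied to Caco-2/TC7 cells; DMEM with 40 µM quercetin or apigenin served as control. Uptake was summed from metabolites in medium, metabolites in cells and aglycone in cells, and the rate was this total divided by time. Mean ± SD, n = 3.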

Caco-2/TC7 monolayer = assay: Transport; format: in vitro ADME; details: p < 0.05
Procedure, shortened: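 Snack or vegetable-mix samples went through a simplified simulated gastric/small-intestinal digestion including amylase, run to completion and centrifuged to clear supernatant. Supernatant mixed 1:1 with DMEM was applied to Caco-2/TC7 monolayers; DMEM with 40 µM quercetin or apigenin served as the buffer control. Papp = (dQ/dt)/(Co·A), from total basolateral metabolites plus aglycone; mean ± SD, n = 3.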

[2] = ref Rothwell, Day, & Morgan, 2005; cited from earlier work
[3] = Determination of phytochemicals in food products; details: for change during the baking process (dough to final product): snack ratio broccoli:onion:carrot:parsley = 2.1:5.5:11.4:1
[4] = In vitro gastric-duodenal digestion; format: in vitro ADME; details: both snack and vegetable meals

| 24 h urinary excretion, Difference (absolute) vegetable meal vs snack [1] [nmol per mg intake] | 24 h urinary excretion, Snack [1] [nmol/mg intake] | 24 h urinary excretion, Vegetable meal [1] [nmol/mg intake] | urinary levels in 24 h urine, snack versus vegetable meal (paired t-test) [1] | SMILES | also measured |
| --- | --- | --- | --- | --- | --- |
| 0.05 | 0.15 ± 0.4 | 0.21 ± 0.3 | – | O=c1cc(-c2ccc(O)cc2)oc2cc(O[C@@H]3O[C@H](CO)[C@@H](O)[C@H](O)[C@H]3O)cc(O)c12 [A-7-Glc, apigenin-7-O-glucoside] | – |
| 0.99 | 6.32 ± 8.1 | 5.33 ± 6.6 | – | O=C(O)[C@H]1O[C@@H](Oc2cc(O)c3c(=O)cc(-c4ccc(O)cc4)oc3c2)[C@H](O)[C@@H](O)[C@@H]1O [A-7-GlcA] | – |
| 1.07 | 1.60 ± 2.0 | 2.67 ± 2.7 | significantly differed | COc1cc(-c2oc3cc(O)cc(O)c3c(=O)c2O[C@@H]2O[C@H](C(=O)O)[C@@H](O)[C@H](O)[C@H]2O)ccc1O [IR-3-GlcA, isorhamnetin-3-glucuronide] | – |
| 0.03 | 0.04 ± 0.1 | 0.07 ± 0.1 | – | O=c1c(O[C@@H]2O[C@H](CO)[C@@H](O)[C@H](O)[C@H]2O)c(-c2ccc(O)c(O)c2)oc2cc(O)cc(O)c12 [Quercetin-3-Glc, quercetin-3-O-glucoside] | – |
| 0.23 | 4.17 ± 3.3 | 4.40 ± 2.5 | – | O=C(O)[C@H]1O[C@@H](Oc2c(-c3ccc(O)c(O)c3)oc3cc(O)cc(O)c3c2=O)[C@H](O)[C@@H](O)[C@@H]1O [Quercetin-3-GlcA, quercetin-3-glucuronide] | – |
| 0.79 | 2.58 ± 1.9 | 3.36 ± 1.8 | – | O=c1c(OS(=O)(=O)O)c(-c2ccc(O)c(O)c2)oc2cc(O)cc(O)c12 [Quercetin-3-sulfate] | – |
| 236.4 | 272.17 ± 280.8 | 508.54 ± 450.9 | approached significance | CC(=O)N[C@@H](CSC(=S)NCCCC[S+](C)[O-])C(=O)O (stereo partly drawn) [Sulforaphane-NAC, sulforaphane-N-acetyl-cysteine] | – |
| 0.19 | 3.37 ± 6.6 | 3.55 ± 4.6 | not significantly different | O=c1cc(-c2ccc(O)cc2)oc2cc(O)cc(O)c12 [apigenin] | rate of uptake compared to quercetin (Caco-2/TC7 cells): significantly higher; Papp compared to quercetin (Caco-2/TC7 monolayer): higher; lipophilicity compared to quercetin [2]: higher lipophilicity; change during the baking process (dough to final product) [3]: +6% |
| – | – | – | not significantly different | C[S+]([O-])CCCC/C(=N\OS(=O)(=O)O)S[C@@H]1O[C@H](CO)[C@@H](O)[C@H](O)[C@H]1O (stereo partly drawn) [glucoraphanin] | change during the baking process (dough to final product) [3]: −14% |
| – | – | – | – | CC1=C[C@H](O)CC(C)(C)[C@H]1/C=C/C(C)=C/C=C/C(C)=C/C=C/C=C(C)/C=C/C=C(C)/C=C/C1=C(C)C[C@@H](O)CC1(C)C [lutein] | present in the liquid phase after in vitro digestion [4]: around 0.4 mg |
| 0.38 | 0.34 ± 0.7 | 0.72 ± 1.3 | not significantly different | O=c1c(O)c(-c2ccc(O)c(O)c2)oc2cc(O)cc(O)c12 [quercetin] | change during the baking process (dough to final product) [3]: +12% |
| – | – | – | – | CC1=C(/C=C/C(C)=C/C=C/C(C)=C/C=C/C=C(C)/C=C/C=C(C)/C=C/C2=C(C)CCCC2(C)C)C(C)(C)CCC1 [β-carotene] | present in the liquid phase after in vitro digestion [4]: no detectable; yield in the final product ([3]; dough with only carrots, after baking): 31.8 % (w/w); threshold value above which lost during the baking process ([3]; final snack product): 10–13 mg per 100 g dry matter |

| SMILES | 24 h urinary excretion, Difference (absolute) vegetable meal vs snack [1] [nmol per mg intake] | 24 h urinary excretion, Snack [1] [nmol/mg intake] | 24 h urinary excretion, Vegetable meal [1] [nmol/mg intake] | urinary levels in 24 h urine, snack versus vegetable meal (paired t-test) [1] | also measured |
| --- | --- | --- | --- | --- | --- |
| C[S+]([O-])CCCCN=C=S (stereo not drawn) [Sulforaphane] | 7.47 | 36.25 ± 27.9 | 43.72 ± 44.2 | – | – |

From publication PMC6189524 (Journal of Functional Foods, 2018)
